Test results: ChEMBL document CHEMBL3351495, “Anti-inflammatory components of Chrysanthemum indicum flowers” (Bioorg Med Chem Lett, 2015)
Active and inactive are the calls of the source. No cut-off for these calls is given here.

What was measured:
RAW264.7 [1] = test: Antiinflammatory activity in mouse RAW264.7 cells assessed as inhibition of LPS-stimulated TNFalpha production at 10 uM by ELISA; assay type: functional
Summary of the method: (§1)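 RAW 264.7 cells were stimulated with LPS, with or without each compound at 0.4, 2.0 and 10.0 μM, and secreted TNF-α was measured. Concentrations were kept below 50 μM, the level checked by MTT for viability. Values are mean ± SD from at least three independent experiments, each run in triplicate.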

RAW264.7 [2] = test: Antiinflammatory activity in mouse RAW264.7 cells assessed as inhibition of LPS-stimulated nitric oxide production at 0.4 to 10 uM after 24 hrs by Griess assay; assay type: functional, cell-based
Summary of the method: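 NO made by LPS-stimulated RAW 264.7 cells was measured by Griess reaction. Each compound was screened at 0.4, 2.0 and 10.0 μM, all below the 50 μM level checked for viability by MTT. Results are mean ± SD from at least three independent experiments run in triplicate.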

RAW264.7 [3] = test: Antiinflammatory activity in mouse RAW264.7 cells assessed as inhibition of LPS-stimulated TNFalpha production at 2 uM by ELISA; assay type: functional; summary of the method: as §1
RAW264.7 [4] = test: Cytotoxicity against mouse RAW264.7 cells at 50 uM by MTT assay; assay type: cell-based; conditions: raw264.7, 50 µM
RAW264.7 [5] = test: Antiinflammatory activity in mouse RAW264.7 cells assessed as inhibition of LPS-stimulated TNFalpha production at 0.4 to 2 uM by ELISA; assay type: functional, cell-based; summary of the method: as §1
RAW264.7 [6] = test: Antiinflammatory activity in mouse RAW264.7 cells assessed as inhibition of LPS-stimulated nitric oxide production at 10 uM after 24 hrs by Griess assay; assay type: functional; conditions: RAW264.7, 24 h
Summary of the method: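 Nitrite in the medium measured by Griess reaction and given as % inhibition of NO production. Celecoxib (1.0 μM) served as reference. Mean SD of at least three independent experiments, each in triplicate.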

RAW264.7 [7] = test: Inhibition of iNOS protein expression in LPS-stimulated mouse RAW264.7 cells by Western blot analysis; assay type: functional, cell-based
Summary of the method: (§2)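 RAW 264.7 cells exposed to LPS (1 μg/ml) with or without test agent at 0.4, 2 and 10 μM. Celecoxib (1 μM) served as reference. COX-2 and iNOS protein detected by Western blot, with actin as loading control.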

RAW264.7 [8] = test: Inhibition of COX2 protein expression in LPS-stimulated mouse RAW264.7 cells by Western blot analysis; assay type: functional, cell-based; summary of the method: as §2

Structure (SMILES)	inhibition at 10 µM (RAW264.7 [1]) [%]	inhibition (RAW264.7 [2])	inhibition at 2 µM (RAW264.7 [3]) [%]	Activity (RAW264.7 [4])	inhibition (RAW264.7 [5])	inhibition at 10 µM (RAW264.7 [6]) [%]	inhibition (RAW264.7 [7])	inhibition (RAW264.7 [8])
O=C(/C=C/c1ccc(O)c(O)c1)O[C@@H]1C[C@](O)(C(=O)O)C[C@@H](O)[C@H]1O [CHLOROGENIC ACID]	24.7	inactive	16.1	Non-toxic	–	–	–	–
O=c1cc(-c2ccc(O)c(O)c2)oc2cc(O[C@@H]3O[C@H](CO)[C@@H](O)[C@H](O)[C@H]3O)cc(O)c12 [GALUTEOLIN]	13	inactive	–	Non-toxic	inactive	–	–	–
O=C(/C=C/c1ccc(O)c(O)c1)O[C@@H]1C[C@@](OC(=O)/C=C/c2ccc(O)c(O)c2)(C(=O)O)C[C@@H](O)[C@@H]1O [CYNARIN]	–	inactive	–	Non-toxic	inactive	–	–	–
O=c1c(O)c(-c2ccc(O)c(O)c2)oc2cc(O[C@@H]3O[C@H](CO)[C@@H](O)[C@H](O)[C@H]3O)cc(O)c12 [QUERCIMERITRIN]	13	–	–	Non-toxic	inactive	36.5	Dose-dependent effect	Dose-dependent effect
O=c1c(O)c(-c2ccc(O)c(O)c2)oc2cc(O)cc(O)c12 [QUERCETIN]	13	–	–	Non-toxic	inactive	46.1	Dose-dependent effect	Dose-dependent effect
COc1cc(-c2cc(=O)c3c(O)cc(O)cc3o2)cc(OC)c1O [TRICIN]	–	inactive	–	Non-toxic	–	–	–	–
COc1cc(-c2oc3cc(O)cc(O)c3c(=O)c2O[C@@H]2O[C@H](CO)[C@@H](O)[C@H](O)[C@H]2O)ccc1O	–	inactive	–	Non-toxic	–	–	–	–
COC(=O)[C@]1(O)C[C@@H](O)[C@@H](O)[C@H](OC(=O)/C=C/c2ccc(O)c(O)c2)C1 [CHLOROGENIC ACID METHYL ESTER]	–	inactive	–	Non-toxic	inactive	–	–	–
COC(=O)[C@]1(O)C[C@@H](O)[C@@H](OC(=O)/C=C/c2ccc(O)c(O)c2)[C@H](OC(=O)/C=C/c2ccc(O)c(O)c2)C1	13	inactive	–	Non-toxic	inactive	–	–	–
CC1=C(C/C=C\CCO[C@@H]2O[C@H](CO)[C@@H](O)[C@H](O)[C@H]2O)C(=O)CC1	23	inactive	11.8	Non-toxic	–	–	–	–
CC[C@H](C)C(=O)OC[C@@H]1O[C@@]2(C(=O)OC)C[C@@H](O)[C@@H](O)[C@@H]1O2	22	inactive	14.4	Non-toxic	–	–	–	–
O=c1cc(-c2ccc(O)cc2)oc2cc(O[C@@H]3O[C@H](CO)[C@@H](O)[C@H](O)[C@H]3O)cc(O)c12 [APIGETRIN]	–	inactive	–	Non-toxic	–	–	–	–
COC(=O)[C@]1(O)C[C@@H](OC(=O)/C=C/c2ccc(O)c(O)c2)[C@@H](O)[C@H](OC(=O)/C=C/c2ccc(O)c(O)c2)C1	–	inactive	–	Non-toxic	–	–	–	–
OC[C@H]1O[C@@H](OCc2ccccc2)[C@H](O)[C@@H](O)[C@@H]1O	–	inactive	–	Non-toxic	inactive	–	–	–
COc1cc(/C=C/CO)cc(OC)c1O[C@@H]1O[C@H](CO)[C@@H](O)[C@H](O)[C@H]1O [SYRINGIN]	13	inactive	–	Non-toxic	inactive	–	–	–
OC[C@H]1O[C@@H](OCCc2ccccc2)[C@H](O)[C@@H](O)[C@@H]1O	13	inactive	–	Non-toxic	inactive	–	–	–
COC(=O)[C@]1(O)C[C@@H](O)[C@@H](OC(=O)/C=C/c2ccc(O)c(O)c2)[C@H](O)C1	–	inactive	–	Non-toxic	inactive	–	–	–
COc1cc(CCCO)cc(OC)c1O[C@@H]1O[C@H](CO)[C@@H](O)[C@H](O)[C@H]1O [DIHYDROSYRINGIN]	13	inactive	–	Non-toxic	inactive	–	–	–
